Measured values collected from several papers.
Protocols differ between the studies behind these lines.
Method: competition with immobilised ligand
RPS6KA4 C-terminal kinase domain: Ribosomal protein S6 kinase alpha-4, C-terminal kinase domain (RPS6KA4, Homo sapiens, UniProt O75676)
RPS6KA4 N-terminal kinase domain: Ribosomal protein S6 kinase alpha-4, N-terminal kinase domain (RPS6KA4, Homo sapiens, UniProt O75676)

Structure (SMILES) | target | read-out | concentration | remaining binding
O=C(c1ccc(Nc2ncc(Cl)c(-c3cc4ccccc4s3)n2)cc1)N1CCC(N2CCCC2)CC1 | RPS6KA4 C-terminal kinase domain | binding | 1 µM | 13%
c1cnn2ncc(-c3ccnc(N4CCC45COC5)n3)c2c1 | RPS6KA4 N-terminal kinase domain | binding | 1 µM | 91%
C[C@@]1(Cc2ccc(C#N)cc2)C(=O)N(c2cc(Cl)cc(Cl)c2)c2ncc(C(=O)NC3(c4nc(C5CCC5)no4)CC3)n21 | RPS6KA4 C-terminal kinase domain | cell-free assay | 1 µM | 100%
CN(C)c1nccc(-c2cnc3ncccn23)n1 | RPS6KA4 C-terminal kinase domain | binding | 1 µM | 62%
FC(F)(F)Oc1cccc(-c2cnc3ccc(-c4ccncc4)nn23)c1 | RPS6KA4 N-terminal kinase domain | binding | 5 µM | 97%
COc1cnc(Nc2cccc(S(N)(=O)=O)c2)nc1N1CCN(c2ccccc2)CC1 | RPS6KA4 N-terminal kinase domain | binding | 1 µM | 94%
Cc1cnc(Nc2ccc(C(=O)N3CCC(N4CCCC4)CC3)cc2)nc1-c1cc2ccccc2s1 | RPS6KA4 C-terminal kinase domain | binding | 1 µM | 3.8%
CN(c1nccc(-c2cnn3ncccc23)n1)C1CC1 | RPS6KA4 C-terminal kinase domain | binding | 1 µM | 100%
O=C(NCCCN1CCOCC1)c1ccc(Nc2ncc(Cl)c(-c3ccc(Cl)s3)n2)cc1 | RPS6KA4 C-terminal kinase domain | binding | 1 µM | 26%
CN(CCCC(F)(F)F)c1nccc(-c2cnn3ncccc23)n1 | RPS6KA4 C-terminal kinase domain | binding | 1 µM | 100%
O=C(c1ccc(Nc2ncc(Cl)c(-c3ccc(Cl)s3)n2)cc1)N1CCC(N2CCCC2)CC1 | RPS6KA4 C-terminal kinase domain | binding | 1 µM | 18%
Cc1cnn2ncc(-c3ccnc(N(C)C)n3)c2c1 | RPS6KA4 C-terminal kinase domain | binding | 1 µM | 62%
O=C(Nc1cccnn1)N1CC(C/C=C/c2cncc(Oc3ccc(C(F)(F)F)cn3)n2)C1 | RPS6KA4 N-terminal kinase domain | cell-free assay | 1 µM | 100%
O=C(Nc1c[nH]nc1C(=O)NC1CCNCC1)c1cc(F)cc(F)c1 | RPS6KA4 N-terminal kinase domain | binding | 1 µM | 100%
Cc1noc([C@H]2C[C@@H](c3ccc(C(F)(F)F)cc3)CN(C(=O)N3CCS(=O)(=O)C3)C2)n1 | RPS6KA4 N-terminal kinase domain | cell-free assay | 1 µM | 100%
F[C@@H]1CCN(c2nccc(-c3cnn4ncccc34)n2)C1 | RPS6KA4 C-terminal kinase domain | binding | 1 µM | 92%
O=C(c1ccc(Nc2nccc(-c3cc4ccccc4s3)n2)cc1)N1CCC(N2CCCC2)CC1 | RPS6KA4 C-terminal kinase domain | binding | 1 µM | 14%

Structure (SMILES) | target | read-out | concentration | remaining binding
O=C(NCC1CCOCC1)c1n[nH]cc1NC(=O)c1c(F)cccc1F | RPS6KA4 N-terminal kinase domain | binding | 1 µM | 95%
CNCc1ccccc1-c1csc([C@@H](C)Nc2nc(C)nc3cc(OC)c(OC)cc23)c1 | RPS6KA4 N-terminal kinase domain | cell-free assay | 1 µM | 100%
O=C(NCCCN1CCOCC1)c1ccc(Nc2nccc(-c3cc4ccccc4s3)n2)cc1 | RPS6KA4 N-terminal kinase domain | binding | 1 µM | 100%
C[C@@H](c1ccc(-n2cnc3c(N)ncnc32)cc1)N1CCc2nn(C)c(Cc3ccccc3)c2C1=O | RPS6KA4 C-terminal kinase domain | binding | 0.1 µM | 84%
COc1cnc(Nc2cccc(S(N)(=O)=O)c2)nc1N1CCN(c2ccccc2)C(=O)C1 | RPS6KA4 C-terminal kinase domain | binding | 1 µM | 100%
Cc1c(C(=O)O)cc(-c2ccc(C3CCNCC3)cc2)c2ccc(-c3ccc(C(F)(F)F)cc3)cc12 | RPS6KA4 N-terminal kinase domain | binding | 1 µM | 88%
C=CC(=O)N1CCC(C(=O)NCC(=O)N2CCN(c3nc(-c4cnc(N)nc4C(F)F)nc(N4CCOCC4)n3)CC2)CC1 | RPS6KA4 C-terminal kinase domain | binding | 1 µM | 100%
COc1ncc2cc3ccccc3nc2c1C#N | RPS6KA4 N-terminal kinase domain | cell-free assay | 5 µM | 94%
c1cncc(-c2cccc(Nc3nccc(NC4CCCCC4)n3)c2)c1 | RPS6KA4 N-terminal kinase domain | binding | 10 µM | 78%
Nc1ncc2c(n1)-c1c([nH]c3ccc(C#CC4CC4)cc13)CCCC2 | RPS6KA4 N-terminal kinase domain | binding | 1 µM | 88%
CCN1CCN(Cc2ccc(C(=O)Nc3ccc(C)c(Oc4ccc5c(c4)CC(=O)N5)c3)cc2C(F)(F)F)CC1 | RPS6KA4 N-terminal kinase domain | binding | 1 µM | 100%
CO[C@@H](C)c1c(Nc2ccc([C@H](N(C)C(=O)C3CCS(=O)(=O)CC3)C(F)(F)F)cc2)cnc2cc(Cl)nn12 | RPS6KA4 N-terminal kinase domain | cell-free assay | 1 µM | 86%
C[C@H]1CCN(c2nccc(-c3cnn4ncccc34)n2)C1 | RPS6KA4 C-terminal kinase domain | binding | 1 µM | 56%
CSc1cccnc1N1CCN(Cc2nc3ccccc3[nH]2)CC1 | RPS6KA4 N-terminal kinase domain | cell-free assay | 1 µM | 94%
CNC(=O)[C@@H]1CC[C@@H](n2c(-c3ccc4cnccc4c3)nc3ccc(C(=O)NCc4cccc(C(N)=O)c4)cc32)C1 | RPS6KA4 C-terminal kinase domain | binding | 1 µM | 99%
O=C(N1CCS(=O)(=O)CC1)N1C[C@H](c2ccc(OC(F)(F)F)cc2)C[C@H](c2nc(C3CC3)no2)C1 | RPS6KA4 N-terminal kinase domain | cell-free assay | 1 µM | 100%
COc1ccnn2ncc(-c3ccnc(N(C)C)n3)c12 | RPS6KA4 N-terminal kinase domain | binding | 1 µM | 97%
